Compound activity (PubChem BioAssay)
CHRM5 PAM – positive allosteric modulators of human muscarinic M5 receptor; CHO-K1 hM5, Fluo-8 calcium, ACh EC20 PAM; 0% = ACh EC20, 100% = ACh EC100; activation, % at 3 µM; 360,000 compounds, 0.3% hits; AID 624038;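 active means activation above the run cutoff, the mean activation of all test compounds plus 3 SD, cut at about 18% in these data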
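Assay system: CHO-K1 hM5 cells. Also added: acetylcholine at EC20 concentration, added after compound. Dosing: 3 µM, single dose. Times: compound preincubation 140 s before EC20 acetylcholine addition. Signal: Fluo-8 calcium fluorescence. Measure: % activation relative to EC20 and EC100 ACh responses. Repeats: singlicate, one well per test compound.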
M5 ag – agonists of human muscarinic M5 receptor (CHRM5) | CHO-K1 hM5 cells, Fluo-8 calcium fluorescence; 0% DMSO wells, 100% maximal acetylcholine response | activation, % at 3 µM | 360,000 compounds, 0.19% hits | P08912;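 active means activation above the run's mean over test compounds plus 3 SD, cut at about 23% in these data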;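 further: signal is peak over basal fluorescence ratio across the kinetic read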
CHRM4 antagonist – blocks acetylcholine activation of human M4 receptor; P08173; CHO-hM4 cells, ACh EC80, Fluo-8 calcium fluorescence; inhibition, % at 3 µM; 360,000 compounds, 0.73% hits;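 active means inhibition above its plate's cutoff, the mean inhibition of sample wells plus 3 SD, cut at about 27% in these data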;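 further: 0% = acetylcholine EC80 with DMSO and 100% = DMSO without agonist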
Target sequence (P08173 whole entry, looked up): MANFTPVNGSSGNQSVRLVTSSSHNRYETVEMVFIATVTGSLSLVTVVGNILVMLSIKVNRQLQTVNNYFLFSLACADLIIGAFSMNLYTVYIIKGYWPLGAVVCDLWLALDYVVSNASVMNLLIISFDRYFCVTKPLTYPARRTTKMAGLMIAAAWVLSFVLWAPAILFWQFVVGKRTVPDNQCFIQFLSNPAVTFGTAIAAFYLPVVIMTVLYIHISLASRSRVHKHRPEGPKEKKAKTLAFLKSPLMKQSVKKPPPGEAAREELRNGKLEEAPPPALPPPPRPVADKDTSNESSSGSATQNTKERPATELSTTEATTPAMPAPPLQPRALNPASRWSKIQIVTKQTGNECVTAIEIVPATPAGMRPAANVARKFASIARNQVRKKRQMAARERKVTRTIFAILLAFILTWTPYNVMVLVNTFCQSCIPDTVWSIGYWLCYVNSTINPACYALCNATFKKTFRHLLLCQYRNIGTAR
CHRM5 antagonist – antagonists of human muscarinic M5 receptor (CHRM5); P08912; inhibition, % at 3 µM; AID 624040; 360,000 compounds, 0.59% hits; CHO-hM5 cells, Fluo-8 calcium fluorescence, ACh EC80;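 active means inhibition above a per-plate cutoff, the mean of that plate's test compounds plus 3 SD, cut at about 27% in these data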;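 further: 0% = acetylcholine EC80 with DMSO and 100% = DMSO without agonist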
M4 PAM – positive allosteric modulators of human muscarinic M4 receptor; P08173; CHO-K1 hM4/Gqi5, Fluo-8 calcium fluorescence, ACh EC20; 0% = ACh EC20, 100% = maximal ACh; 360,000 compounds, 0.4% hits; activation, % at 3 µM;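 active means activation above its plate's cutoff, the mean activation of sample wells plus 3 SD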
CHRM4 agonist – agonists of human muscarinic M4 receptor (CHRM4); P08173; AID 624127; activation, % at 3 µM; 360,000 compounds, 0.14% hits; CHO-K1 hM4/Gqi5, Fluo-8 calcium fluorescence; vehicle 0%, full acetylcholine response 100%;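 active means activation above the run mean over all test wells plus 3 SD, cut at about 32% in these data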;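 further: peak over basal fluorescence ratio per well then scaled between controls; 0% = DMSO wells and 100% = acetylcholine at EC100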
An asterisk follows results filed as active; ! = a repeat was not active. Rows were chosen to be rich in hits. Some 1.9% of all compounds tested hit in one or more screens of this group.

SMILES | CHRM5 PAM | M5 ag | CHRM4 antagonist | CHRM5 antagonist | M4 PAM | CHRM4 agonist
CCOC(=O)C1CCCN(c2nc3c(C)cccn3c(=O)c2/C=C(\C#N)C(=O)NCc2ccco2)C1 (stereo unspecified) | -27.0 | 31.0* | 1.3 | 12.8 | -24.5 | 6.3
COC(=O)c1ccc(COC(=O)[C@@H]2CC(O)CN2S(=O)(=O)c2ccccc2[N+](=O)[O-])cc1 (stereo partly specified) | -27.9 | 4.6 | -15.9 | 7.9 | -10.6 | 23.1
Cn1ccnc1C1CCCCN1Cc1nc(Cc2cccc(C(F)(F)F)c2)no1 (stereo unspecified) | -15.5 | -11.3 | 38.6* | -4.7 | -21.3 | 2.8
O=C(c1ccc(S(=O)(=O)c2cccc(Cl)c2)c([N+](=O)[O-])c1)N1CCN(c2ccccn2)CC1 | -31.9 | 4.9 | 44.4* | 52.3* | -26.7 | 24.1
CCc1cccc(NS(=O)(=O)c2c(C)nc3sc(CC)nn3c2=O)c1 | -22.8 | -1.9 | 29.4* | 30.1* | -17.6 | 6.9
CC(Sc1cnccn1)C(=O)O (stereo unspecified) | -15.0 | -1.5 | 6.9 | 31.5* | -9.2 | 21.8
CSc1nc(N)nc2c1ncn2C1OC(CO)C(O)C1O (stereo unspecified) | -6.4 | -2.0 | 4.8 | 32.5* | 2.5 | -0.1
CCn1cc(S(=O)(=O)NC(C)c2cc(OC)ccc2OC)cn1 (stereo unspecified) | -2.6 | -3.7 | -1.6 | 5.2 | 6.7 | -0.1
COc1ccc(-c2nn(-c3ccccc3)cc2C(=O)NC2CC2)cc1 | -1.2 | -0.5 | 4.2 | 3.9 | 4.3 | 4.9
CCCCNCCS(=O)(=O)NCc1ccc(OC)cc1 | -0.8 | 0.5 | 2.6 | 0.8 | -5.9 | 1.9
CCc1ccccc1N(CC(=O)NC(C)C)C(=O)CCC(=O)Nc1nccs1 | 0.1 | 2.8 | 5.4 | -2.0 | 1.6 | 0.2
COC(=O)C1=CN(c2ccc(C(C)(C)C)cc2)C(N)=C(C#N)C1c1cccc2ccccc12 (stereo unspecified) | 0.9 | 3.2 | -16.1 | -11.1 | -7.6 | 1.0
Cc1ccc2c(c1)[C@H]1[C@H](CO2)[C@H](c2ccccc2)[C@]2(C)C(=O)N(Cc3ccc(F)cc3)CC(=O)N12 | -3.4 | 24.4* | 16.4 | 13.0 | -8.0 | 12.0
CCOc1ccc(NS(=O)(=O)c2ccc(NC(=S)NC(=O)C(C)C)cc2)cc1 | 0.6 | 12.4 | 0.2 | 5.6 | 0.0 | 7.1
CC(C)C[C@H]1CNC(=S)N1CC1CCN(CC2CCCC2)CC1 | -14.7 | -3.0 | -7.1 | -3.1 | -5.8 | 0.5
Fc1ccc2[nH]c3c(N4CCN(c5ccccc5)CC4)ncnc3c2c1 | -22.5 | 5.4 | 38.4* | 50.0* | -10.8 | 25.0
CCCCCCCCCn1c2c(c(=N)c3c1CCC3)CCC2 | -17.1 | -3.3 | 50.0* | 39.9* | -25.6 | 4.4
COC(=O)[C@@]12C[C@@H](CC(=O)N3CCN(C(=O)c4ccco4)CC3)C(=O)N(Cc3ccccc3)C1=CCC(C)(C)C2 | -4.8 | 1.2 | -13.4 | 9.0 | 1.8 | 6.3
CC(=O)OC[C@@H]1CN(Cc2ccccc2)C[C@H](n2cnc3c(NC4CC4)ncnc32)O1 | 0.5 | 1.9 | 2.4 | -7.8 | -3.0 | 1.9
O=C(O)c1ccc(N/N=C/c2cccc(F)c2)cc1 | -4.8 | 2.3 | -3.0 | 4.7 | 2.8 | 5.1
CCN(C1CCS(=O)(=O)C1)S(=O)(=O)c1ccc(OC)c(OC)c1 (stereo unspecified) | -0.3 | 2.0 | -8.0 | 6.1 | 23.2* | 0.9
Cc1nn(Cc2ccccc2)c(C)c1NC(=O)CCCn1nc([N+](=O)[O-])cc1C | -2.7 | -0.6 | -0.3 | 6.0 | -4.6 | 0.2
COc1cccc(S(=O)(=O)Nc2cccc(C(=O)N3CCOCC3)c2)c1 | -16.6 | -4.5 | 36.2* | -3.1 | -16.9 | 0.8
Cn1c(=O)n(-c2cccc(Cl)c2)c(=O)n1C | -0.1 | 1.1 | 39.9* | 3.4 | 21.1 | 1.4
O=C(COC(=O)c1ccc([N+](=O)[O-])o1)Nc1ccc2c(c1)OCO2 | -8.6 | 3.5 | 0.4 | 10.7 | 9.5 | 1.4
SMILES | CHRM5 PAM | M5 ag | CHRM4 antagonist | CHRM5 antagonist | M4 PAM | CHRM4 agonist
CCC(O)CNC(=O)NC(=C(Cl)Cl)c1ccc(C)c(F)c1 (stereo unspecified) | 22.2* | 0.1 | -9.6 | 5.0 | 8.6 | -0.3
O=c1c(-c2ccccc2)c(O)c2cccc3c2n1CCC3 | 1.7 | -2.9 | -15.0 | -2.8 | 17.3* | 0.2
O=C(C1=C[C@H](c2coc3ccccc3c2=O)C[C@H](OCCCCO)O1)N1CCN(Cc2ccccc2)CC1 | -25.4 | -9.3 | -1.7 | 62.5* | -3.3 | 4.5
CCCCN(CC)Cc1c(O)ccc2c(-c3ccccc3)cc(=O)oc12 | 2.9 | -12.2 | 27.5* | 3.6 | -26.4 | -0.4
Cc1ccc(NC(=O)C(c2ccccc2)N2CCN(C(=O)c3ccco3)CC2)cc1Cl (stereo unspecified) | -0.4 | -3.4 | -7.0 | 8.2 | 9.6 | 2.9
CCOC(=O)N1CCC(N2CCN(Cc3ccc(F)c(F)c3)C(CCO)C2)CC1 (stereo unspecified) | 3.2 | -8.9 | -1.4 | -2.4 | 1.8 | 1.5
Oc1nc(-c2ccc(Cl)cc2)n2ccncc12 | -1.4 | -3.9 | -5.2 | 11.4 | -0.3 | 0.9
CCCN1CCC(=O)N(CCSc2ccc(C)cc2)CC1 | 8.8 | -4.0 | 4.8 | -3.0 | 4.1 | 1.2
CCN(C(=O)CSc1nc2cc(S(=O)(=O)N(CC)CC)ccc2o1)C1CCS(=O)(=O)C1 (stereo unspecified) | -0.8 | 0.3 | 0.2 | 8.2 | -3.0 | 2.4
Cc1[nH]c2ccccc2c1/C=N/NC(=O)c1cccc([N+](=O)[O-])c1 | -5.5 | -2.4 | 2.7 | 8.2 | 1.4 | 3.2
CCCN1C2=C(C(=O)CC(C)(C)C2)C(c2ccc(F)cc2)C2=C1c1ccccc1C2=O (stereo unspecified) | 11.0 | -0.1 | -3.7 | -4.5 | 30.3* | -1.1
O=C(Nc1ccccc1)Nc1cccc(C(F)(F)F)c1 | -17.1 | 4.3 | 3.5 | 39.7* | -11.9 | 15.7
CCC/C(O)=C1\C(=O)CC(C)(C)CC1=Nc1ccc(OC)cc1 | 6.3 | -1.1 | 0.0 | 3.8 | -2.5 | -1.7
C[C@@]12CCC[C@H](O1)[C@@H]([C@H](O)c1ccccc1)O2 | 4.6 | -0.2 | 1.6 | 12.5 | -2.2 | 0.3
Cc1ccc(CNC(=O)c2cccc3c2C(=O)c2ccc(N4CCCCC4)cc2S3(=O)=O)cc1 | -36.1 | 60.5* | 14.3 | 31.8* | -16.8 | 99.3*
Cc1ccc(Cn2nnc(C(=O)Nc3cccc(C)c3C)c2N)cc1 | -4.4 | 37.8* | 20.7 | 13.5 | -20.2 | 53.4*
O=C(NCc1ccco1)c1ccc(CN2CCOCC2)cc1 | 19.3* | 0.5 | 1.4 | 11.1 | 3.3 | 0.4
CC(=O)c1sc2nc(C)cc(C)c2c1N | -3.5 | 2.0 | -5.3 | 0.8 | 23.3 | 0.3
CCCCN1/C(=C/c2ccc3ccccc3[n+]2CC)Sc2ccccc21 | -14.1 | 16.0 | 21.2 | 38.6* | -3.8 | 21.6
